This is a sample that favours compounds with a hit; in the whole collection about 3.5% have one here.
HTRA1 inh = HTRA1 (human) protease inhibition; inhibition, % at 5.96 µM; recombinant HTRA1, FP-rhodamine activity-based probe, fluorescence polarization; 0.5% of 340,000 active; Q92743; in the data active = inhibition above about 36%
TCR CD3 inh = human TCR-CD3 binding inhibition; TAMRA-labeled TCR probe fluorescence, biochemical; inhibition, % at 9.4 µM; AID 651800; 0.37% of 360,000 active; in the data active = inhibition above about 19%;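 also: recombinant mutant TCR 2C K166C tagged with TAMRA read by polarization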
SIAE inh = inhibitors of human sialic acid acetylesterase SIAE. Q9HAT2. SIAE FP-Rh probe binding, fluorescence polarization. inhibition, % at 9.66 µM. 0.69% of 370,000 active;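 active = inhibition above a cutoff: mean of compounds within the control limits plus 3 SD of those, cut at about 17% in these data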
Target sequence (Q9HAT2 whole entry, looked up): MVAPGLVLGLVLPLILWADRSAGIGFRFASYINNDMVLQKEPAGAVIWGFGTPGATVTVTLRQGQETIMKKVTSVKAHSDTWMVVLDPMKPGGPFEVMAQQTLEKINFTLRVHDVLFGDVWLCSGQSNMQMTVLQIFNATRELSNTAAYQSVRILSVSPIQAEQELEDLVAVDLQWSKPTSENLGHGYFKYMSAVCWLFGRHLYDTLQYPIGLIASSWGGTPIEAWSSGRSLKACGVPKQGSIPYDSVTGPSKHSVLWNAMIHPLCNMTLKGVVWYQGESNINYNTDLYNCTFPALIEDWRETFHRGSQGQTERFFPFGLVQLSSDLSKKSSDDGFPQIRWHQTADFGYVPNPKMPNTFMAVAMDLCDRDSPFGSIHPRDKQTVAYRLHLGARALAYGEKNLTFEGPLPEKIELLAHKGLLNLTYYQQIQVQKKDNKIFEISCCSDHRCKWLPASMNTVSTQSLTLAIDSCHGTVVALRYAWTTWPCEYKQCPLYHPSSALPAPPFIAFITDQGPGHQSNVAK
rCAG binder-1 = binds r(CAG) RNA repeats | inhibition, % at 3 µM | r(CAG) RNA repeat, TO-PRO-1 dye displacement fluorescence | AID 651821 | 1.3% of 370,000 active;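 active = inhibition above the plate cutoff, the mean of all test compounds on that plate plus 3 SD, cut at about 35% in these data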;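 also: higher means more dye released from RNA so lower well fluorescence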
PRMT1 inh = blocks human protein arginine methyltransferase 1; Q99873; recombinant PRMT1, activity-based probe fluorescence polarization; inhibition, % at 2.79 µM; 1.3% of 370,000 active; AID 652257;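 active = inhibition above about 21% made by adding two undisclosed values, limit read from the data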
ABHD4 inh = inhibits mouse alpha/beta hydrolase domain 4; 0.54% of 370,000 active; purified mABHD4, FP-Rh probe fluorescence polarization; inhibition, % at 8.92 µM;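 active = inhibition exceeding the mean over every tested compound plus 3 SD, cut at about 30% in these data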
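Test system: mABHD4 protein; Read-out basis: % inhibition; Incubation: 45 min + 60 min at 25 °C; Repeats: single replicate; Technique: fluorescence polarization with parallel and perpendicular emission, 525/598 nm; Compound: 8.92 µM, single dose; Benchmarks: full inhibition S159A mutant plus DMSO, zero as sample-well median.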
rCAG bind conf = r(CAG) RNA repeat binding, confirmation | shares compounds with rCAG binder-1 | TO-PRO-1 dye displacement fluorescence | inhibition, % at 3 µM | 70% of 4,300 active;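 active = inhibition above a per-plate cutoff, the mean inhibition of sample wells plus 3 SD, cut at about 35% in these data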;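 also: loss of TO-PRO-1 fluorescence as compound displaces dye from 1x1 AA loop RNA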
dCAG dye counter = DNA CAG dye complex inhibition counter-screen; AID 652068; inhibition, % at 3 µM; shares compounds with rCAG binder-1; 94% of 4,300 active; d(CAG) DNA oligo TO-PRO-1 dye displacement, fluorescence;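 active = inhibition above its plate's cutoff, the mean test-well inhibition plus 3 SD, cut at about 4.8% in these data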;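 also: hits displace the dye from DNA and so lower well fluorescence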
dCAG dye DR = DNA CAG dye complex inhibition, dose response counter-screen. shares compounds with rCAG binder-1. DNA CAG/GTC duplex TO-PRO-1 dye displacement fluorescence. IC50, µM. 20% of 250 active; in the data active = IC50 below about 10 µM
dCAG DNA bind = counter-screen for rCAG binders: DNA CAG TO-PRO-1 complex inhibitors, late stage. shares compounds with rCAG binder-1. d(CAG) DNA duplex TO-PRO-1 dye displacement, fluorescence. IC50, µM. 80% of 30 active. AID 720649
rCAG binder-2 = molecules binding r(CAG) RNA repeats, late stage dose response. IC50, µM. AID 720651. r(CAG) RNA TO-PRO-1 dye displacement, fluorescence. 100% of 30 active. shares compounds with rCAG binder-1
PRMT1 confirm = PRMT1 (human) inhibition, FP confirmation; shares compounds with PRMT1 inh; inhibition, % at 2.79 µM; 42% of 3,300 active; recombinant His-PRMT1, activity-based probe fluorescence polarization; AID 687036;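 active = mean inhibition across replicates above the hit cutoff derived for the earlier primary screen, cut at about 22% in these data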
Each line names hits and unclear results; the compound was inactive in the other large screens (follow-up assays come after a bar, where shown). Unless noted, no rule for the calls is given here.

COP(=S)(OC)Oc1ccc(Sc2ccc(OP(=S)(OC)OC)cc2)cc1	rCAG binder-1 39 | rCAG bind conf inactive | dCAG dye counter 7.6
Cn1cccc1/C=C1/C(=O)NC(=O)N(Cc2ccc(F)cc2)C1=O	rCAG binder-1 41 | rCAG bind conf inactive | dCAG dye counter inactive
CCCCn1nnnc1C(CCSC)N1CCC2(CC1)C(=O)NCN2c1ccccc1 (stereo unspecified)	none (no result: HTRA1 inh)
Cn1cccc1/C=C1/C(=O)NC(=O)N(Cc2ccccc2)C1=O	rCAG binder-1 49 | rCAG bind conf inactive | dCAG dye counter inactive
CCOc1ccc(/C=C2/C(=O)NC(=O)N(CCc3ccc(F)cc3)C2=O)cc1	rCAG binder-1 35 | rCAG bind conf inactive | dCAG dye counter inactive
COC1C(OC(=O)c2ccc(C)[nH]2)C(O)C(Oc2ccc3c(O)c(NC(=O)c4ccc(O)c(CC=C(C)C)c4)c(=O)oc3c2Cl)OC1(C)C (stereo unspecified)	rCAG binder-1 77 | rCAG bind conf 89 | dCAG dye counter 70
CCn1c(O)c(/C=N/NC(=O)c2ccncc2)c(=O)[nH]c1=S	none
O=c1[nH]c2ccccc2n1C1CCN(C(c2cccs2)c2nnnn2-c2ccc3c(c2)OCCO3)CC1 (stereo unspecified)	none (no result: HTRA1 inh)
Cc1cc2c(C(C)C)c(O)c(O)c(C=O)c2c(O)c1-c1c(C)cc2c(C(C)C)c(O)c(O)c(C=O)c2c1O	SIAE inh 19, rCAG binder-1 97, PRMT1 inh 25, ABHD4 inh 92 (no result: HTRA1 inh) | rCAG bind conf 94 | dCAG dye counter 81
CC(C)c1ccc(N2C(=O)NC(=O)/C(=C/C=C/c3ccco3)C2=O)cc1	rCAG binder-1 54 | rCAG bind conf inactive | dCAG dye counter 9.4
NS(=O)(=O)c1ccc(-c2ccc(C=C3C(=O)NC(=O)NC3=O)o2)cc1	none
CCCCN1C(=O)/C(=C/C=C/c2ccco2)C(=O)NC1=S	rCAG binder-1 76, PRMT1 inh 39 | rCAG bind conf 66 | dCAG dye counter 26 | dCAG dye DR 3.1 | dCAG DNA bind 3.1 | rCAG binder-2 1.4 | PRMT1 confirm 44
Nc1ccc(Sc2ccc(N)cc2)cc1	none
O=P(C(Cl)Cl)(N1CCOCC1)N1CCOCC1	none
Cc1cc(N2CCNC[C@@H]2C)ccc1N1CCN[C@@H](C)C1	none (no result: HTRA1 inh)
CCc1ccc(N2C(=O)NC(=O)/C(=C\C=C\c3ccco3)C2=O)cc1	rCAG binder-1 45, PRMT1 inh 27 | rCAG bind conf inactive | dCAG dye counter 9.3 | PRMT1 confirm inactive
CC[C@H]1c2ccccc2[C@@H]2CC[C@H]1N2c1ccccc1	none (no result: HTRA1 inh)
N#CC1c2ccccc2-n2nncc2CN1Cc1cc(Cl)cc(Cl)c1 (stereo unspecified)	none
COc1cc(/C=C2\C(=O)NC(=O)N(CCc3ccc(F)cc3)C2=O)ccc1O	rCAG binder-1 43, PRMT1 inh 24 | rCAG bind conf inactive | dCAG dye counter inactive
COc1c(O)cc2c(c1OC)-c1ccc(SC)c(=O)cc1C(NC(C)=O)CC2 (stereo unspecified)	none
Cn1cccc1/C=C1\C(=O)NC(=O)N(Cc2ccccc2)C1=O	rCAG binder-1 40 | rCAG bind conf inactive | dCAG dye counter inactive
Cc1cc(C)cc(N2C(=O)NC(=O)/C(=C\C=C\c3ccco3)C2=O)c1	rCAG binder-1 39 | rCAG bind conf inactive | dCAG dye counter 7.7
Cc1ccnc(-n2c(C)nc3ccccc3c2=O)c1	none
